Screens as filed in PubChem BioAssay.
Most compounds without a hit are left out; they make up all but 2.5% or so of the library.
AF4-AF9 inh = blocks AF4 peptide binding to human AF9 | AlphaScreen, biotin-AF4 peptide binding to FLAG-AF9 | inhibition, % at 10 µM | P42568 | actives 0.47% (n = 350,000);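 active = every replicate reaching a set inhibition limit, whatever the replicate mean, cut at about 25% in these data; inconclusive = mean inhibition reaches that limit but some replicates miss it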;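 also: 0% = plate neutral control median and 100% = total signal loss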
Target sequence (P42568 whole entry, looked up): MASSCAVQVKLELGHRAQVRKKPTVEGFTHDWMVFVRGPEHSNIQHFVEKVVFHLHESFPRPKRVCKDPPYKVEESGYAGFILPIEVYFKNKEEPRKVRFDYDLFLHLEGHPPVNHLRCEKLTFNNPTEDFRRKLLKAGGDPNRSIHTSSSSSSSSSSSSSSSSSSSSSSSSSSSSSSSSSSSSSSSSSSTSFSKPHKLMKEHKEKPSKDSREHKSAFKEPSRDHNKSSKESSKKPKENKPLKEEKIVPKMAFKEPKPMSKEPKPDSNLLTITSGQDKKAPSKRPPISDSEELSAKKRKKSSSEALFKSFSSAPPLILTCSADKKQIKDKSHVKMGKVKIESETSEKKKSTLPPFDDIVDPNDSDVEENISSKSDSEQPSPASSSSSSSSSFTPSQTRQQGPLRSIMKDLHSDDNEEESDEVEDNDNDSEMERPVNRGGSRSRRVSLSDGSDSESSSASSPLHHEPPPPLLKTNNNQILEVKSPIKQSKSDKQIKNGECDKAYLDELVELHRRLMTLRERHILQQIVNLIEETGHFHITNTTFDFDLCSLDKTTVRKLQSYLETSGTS
EWS-Fli block = blocks EWS/Fli oncoprotein-driven transcription; A673 NR0B1-luciferase reporter, viability-normalised; inhibition, % at 12.6 µM; actives 0.67% (n = 350,000); AID 651661;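 active = mean inhibition of at least 50% after viability correction, with every replicate also passing that limit; inconclusive = mean reaches 50% but only one of two replicates passes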;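 also: firefly luciferase signal divided by Alamar Blue viability fluorescence both relative to DMSO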
N-glyco inh = blocks N-linked glycosylation in D54 reporter cells; D54 ERlucT glycosylation luciferase reporter, 24 h; percent of 100 nM tunicamycin response; actives 0.23% (n = 360,000); AID 588692; reporter increase, % at 12.5 µM;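 active = mean luciferase reporter signal, scaled so untreated is 0 and the glycosylation-blocking control 100, at or above a set limit in every replicate; inconclusive = mean reaches the limit but not every replicate does; inactive = mean below the limit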;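 also: luciferase carries N-glycosylation sites so blocking glycosylation raises the light; 0% = median of neutral control wells and 100% = median of 100 nM tunicamycin wells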
FN deposit inh = fibronectin deposition inhibition | actives 0.086% (n = 350,000) | AH1F fibroblasts, Alexa488-fibronectin deposition fluorescence, overnight | inhibition, % at 12.6 µM | AID 743247;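 active = mean inhibition across replicates of 30% or more, regardless of how many single replicates reach that level; inconclusive = mean under 30% yet at least half of replicates reach 30%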;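 also: positive control wells lacked labelled fibronectin entirely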
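Measured by – fluorescence 485/525 nm · System – AH1F fibroblast monolayer, labelled fibronectin deposition · Amount – 10000 cells per well · Buffer or medium – serum-reduced DMEM (2% serum) · Doses – single dose, pinned · Also added – fluorescent fibronectin at 24 nM final · Schedule – 1 h cell attachment, overnight exposure to compound and label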
HIV Env fusion = blocks HIV Env-driven cell-cell fusion; actives 1.1% (n = 360,000); inhibition, % at 12.3 µM; HeLa-JRFL Env/CEM21 cell fusion, luciferase;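 active = mean replicate inhibition score of at least 50 and every replicate individually at or above 50; inconclusive = only one of the two criteria met; inactive = mean below 50 and not all replicates reaching 50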;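 also: 0% = plate neutral controls and 100% = maraviroc near 300 nM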
PAX8 reporter = PAX8 transcriptional activity inhibition. inhibition, % at 12.6 µM. RMG-I TPO-luciferase reporter, SteadyGlo, 24 h. actives 1.2% (n = 360,000);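 active = mean replicate inhibition at least 60% with every replicate also reaching 60%; inconclusive = only one of the two criteria is met; inactive = mean below 60% and not all replicates reaching 60%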;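 also: luciferase light reporting Pax8 driven TPO promoter activity; plate controls were median of neutral control wells for no effect and mitoxantrone controls for full effect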
Starred values were filed as active, the others as inactive; ? = inconclusive; · = no result shown; [ ] = dose if it differs, or a comment.

SMILES	AF4-AF9 inh	EWS-Fli block	N-glyco inh	FN deposit inh	HIV Env fusion	PAX8 reporter
C[C@@H]1CN([C@H](C)CO)S(=O)(=O)c2ccc(-c3ccccc3)cc2O[C@H]1CN(C)Cc1ccccn1	9	73*	·	-1	22[16.7 µM]	·
COc1ccccc1C(=O)Nc1ccc2c(c1)OC[C@H](C)N(CC1CC1)C[C@H](C)[C@@H](OC)CN(C)C2=O	0	-8	·	1	·	·
Cc1ccc2nc(-c3cc(-c4ccccc4)no3)cn2c1	-1	69*	-22	-10	-58	40
C[C@@H]1CN([C@H](C)CO)C(=O)c2cc(NC(=O)C3CC3)ccc2O[C@H]1CN(C)S(=O)(=O)c1ccc(Cl)cc1	-2	-5	·	-1	·	·
C[C@H]1CN([C@@H](C)CO)C(=O)Cc2cc(NC(=O)CCCCCC(=O)Nc3ccccc3N)ccc2O[C@@H]1CN(C)Cc1ccc(-c2ccccc2)cc1	-1	-16	·	·	4[16.7 µM]	-2
N#Cc1ccc(-c2nc3ccc(Br)cn3c2Cc2cccc(F)c2)cc1	-1	-24	5	-3	-340	-4
Cc1ccc(S(=O)(=O)NCC[C@H]2CC[C@@H](NC(=O)Nc3ccccc3F)[C@H](CO)O2)cc1	0	1	·	·	9[16.7 µM]	-13
CC(=O)c1sc(NC(=O)CCS(=O)(=O)c2ccccc2)nc1C	-1	·	-10	4	0	44
COCCNC(=O)C[C@@H]1CC[C@H]2[C@@H](COc3ccc(NC(=O)c4cc(C)on4)cc3C(=O)N2C)O1	-1	-3	·	-6	·	2
COc1cc2c(c(OC)c1OC)-c1ccc(OC)c(=O)cc1C(NC(C)=O)CC2 (stereo not given)	0	64*	16	·	-111	96*
CC(=O)Nc1ccc(C(=O)OCC(=O)NC(=O)NCc2ccccc2)cc1	1	0	1	-13	71*	-13
CCCCN1CC(=O)N2[C@H]3c4ccccc4OC[C@@H]3[C@H](c3ccccc3)[C@]2(C)C1=O	-2	3	4	2	83*	6
C[C@@H]1CN([C@H](C)CO)C(=O)c2cccc(NC(=O)CCCCCC(=O)Nc3ccccc3N)c2O[C@@H]1CN(C)Cc1ccc(Oc2ccccc2)cc1	-2	16	·	·	·	31
COc1ccccc1-c1nnc2sc(-c3ccc(N(C)C)cc3)nn12	-1	60*	9	-3	-15	29
COC1(OC)C(/C=C/c2ccc(C)cc2)C(C#N)(C#N)C1(OC)OC (stereo not given)	·	·	-1	2	13	85*
CCN(CC)S(=O)(=O)c1ccc(NC(=O)c2ccc(CN3CCOCC3)cc2)cc1	·	·	-4	3	64*	·
COc1ccc([N+](=O)[O-])cc1NS(=O)(=O)c1cc(C(=O)N2CCN(C)CC2)ccc1OC	-1	-10	2	5	7	-17
O=C(/C=C\Nc1ccccc1Br)c1ccc2c(c1)OCO2	0	75*	-15	-14	-324	-50
COc1cc(OC)nc(Nc2nc(C(N)COCc3ccccc3)cs2)n1 (stereo not given)	3	-5	3	·	97*	11
S=C1Cc2ccccc2N1	3	66*	13	3	73*	106*
O=C(N[C@@H]1CC[C@H](CCNS(=O)(=O)c2ccc(F)cc2)O[C@@H]1CO)C1CC1	0	8	·	-3	59*[16.7 µM]	-11
C[C@@H]1CCCCO[C@@H](CN(C)C)[C@H](C)CN([C@@H](C)CO)C(=O)c2cc(NC(=O)CCC(F)(F)F)ccc2O1	-1	-6	·	·	16[16.7 µM]	-6
COc1ccc(CN(C)C[C@H]2Oc3ccc(NS(=O)(=O)c4ccc(C)cc4)cc3C(=O)N([C@H](C)CO)C[C@H]2C)cc1	-5	-1	·	·	·	-2
COc1ccccc1-c1ccc2c(c1)[C@H]1[C@H](CCN1S(=O)(=O)c1ccccc1OC)[C@@H](CO)N2	·	4	·	-36	·	65*
COc1ccc2nc(C)cc(N/N=C/c3cccc(OC)c3O)c2c1	25*	68*	-12	-7	-6	95*
SMILES	AF4-AF9 inh	EWS-Fli block	N-glyco inh	FN deposit inh	HIV Env fusion	PAX8 reporter
CCCN1C[C@@H](C)[C@@H](OC)CN(C)C(=O)c2ccc(NS(=O)(=O)c3ccccc3)cc2OC[C@@H]1C	-3	8	·	-10	10[16.7 µM]	·
C[C@@H]1CCCCO[C@@H](CN(C)Cc2ccc(Cl)c(Cl)c2)[C@H](C)CN([C@@H](C)CO)C(=O)c2cc(NC(=O)CCC(F)(F)F)ccc2O1	-3	3	·	2	-59[16.7 µM]	88*
Cc1ccc(CSCCNC(=O)c2ccc(Cl)c(S(=O)(=O)N3CCOCC3)c2)cc1	·	·	0	3	85*	·
COc1cccc2cc(C(=O)N3CC(C)OC(C)C3)c(=O)oc12 (stereo not given)	-2	-26	2	0	-44	22
Cc1ccccc1Cn1c(=O)n(CCCC(=O)NCc2ccco2)c(=O)c2sccc21	·	·	-2	8	-14	14
C[C@@H]1CN([C@H](C)CO)C(=O)c2cc(-c3ccccc3F)cnc2O[C@H]1CN(C)C	-7	0	·	0	-4[16.7 µM]	·
COCCCn1c(SCC(=O)Nc2ccc(C)cc2)nc2ccccc2c1=O	-1	-9	0	4	7	12
C[C@H]1CCCCO[C@@H](CN(C)Cc2ccccc2)[C@@H](C)CN([C@@H](C)CO)C(=O)c2cc(NC(=O)Nc3ccccc3)ccc2O1	14	13	·	7	69*[16.7 µM]	38
CC(C)Nc1ncnc2c1ncn2[C@H]1CN(Cc2ccco2)C[C@@H](CO)O1	-1	-2	0	-5	-2	-15
CC(C)Sc1nc2c(cnn2-c2ccccc2)c(=O)[nH]1	36*	12	1	-1	5	-8
Cc1ccccc1CS(=O)(=O)c1ncc(Cl)c(C(=O)Nc2ccc(F)cc2)n1	2	56*	-9	39*	24	30
